Results published in ChEMBL document CHEMBL5335797, “Design, Synthesis, and Evaluation of New 1H-Benzo[d]imidazole Based PqsR Inhibitors as Adjuvant Therapy for Pseudomonas aeruginosa Infections” (J Med Chem, 2024).
The source made the active and inactive calls. No cut-off for these calls is given here.

Experiments:
[1] = molecular target: T1, Transcriptional regulator MvfR (Pseudomonas aeruginosa PA14) (UniProt A0A072ZLE6); experiment: Antagonist activity at PqsR in wild-type Pseudomonas aeruginosa PAO1-L assessed as reduction in HHQ level at 0.2 uM by LCMS/MS analysis; conditions: filed as antagonist
T1 sequence (whole entry): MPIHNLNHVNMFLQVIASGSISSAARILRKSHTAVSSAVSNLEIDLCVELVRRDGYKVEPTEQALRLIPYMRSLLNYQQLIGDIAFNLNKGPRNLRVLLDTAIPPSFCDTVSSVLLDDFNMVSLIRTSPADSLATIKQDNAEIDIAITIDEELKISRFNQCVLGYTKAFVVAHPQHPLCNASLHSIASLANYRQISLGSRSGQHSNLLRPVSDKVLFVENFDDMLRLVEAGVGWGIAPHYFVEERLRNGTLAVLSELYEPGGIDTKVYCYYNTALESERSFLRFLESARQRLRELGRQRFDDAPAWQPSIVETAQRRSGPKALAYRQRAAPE

[2] = molecular target: T1, Transcriptional regulator MvfR (Pseudomonas aeruginosa PA14); experiment: Antagonist activity at PqsR in wild-type Pseudomonas aeruginosa PA14 assessed as reduction in HHQ level at 0.2 uM by LCMS/MS analysis; conditions: filed as antagonist
[3] = molecular target: T1, Transcriptional regulator MvfR (Pseudomonas aeruginosa PA14); experiment: Antagonist activity at PqsR in Pseudomonas aeruginosa IPCD48 clinical isolate assessed as reduction in HHQ level at 0.2 uM by LCMS/MS analysis; conditions: filed as antagonist
[4] = molecular target: T1, Transcriptional regulator MvfR (Pseudomonas aeruginosa PA14); experiment: Antagonist activity at PqsR in Pseudomonas aeruginosa LESB58 clinical isolate assessed as reduction in AQ level at 0.2 uM by LCMS/MS analysis; conditions: filed as antagonist
[5] = molecular target: T1, Transcriptional regulator MvfR (Pseudomonas aeruginosa PA14); experiment: Antagonist activity at PqsR in Pseudomonas aeruginosa IPCD1331 clinical isolate assessed as reduction in HHQ level at 0.2 uM by LCMS/MS analysis
[6] = molecular target: T1, Transcriptional regulator MvfR (Pseudomonas aeruginosa PA14); experiment: Antagonist activity at PqsR in Pseudomonas aeruginosa IPCD1331 clinical isolate assessed as reduction in PQS level at 0.2 uM by LCMS/MS analysis
[7] = molecular target: T1, Transcriptional regulator MvfR (Pseudomonas aeruginosa PA14); experiment: Antagonist activity at PqsR in wild-type Pseudomonas aeruginosa PAO1-L assessed as reduction in PQS level at 0.2 uM by LCMS/MS analysis; conditions: filed as antagonist
[8] = molecular target: T1, Transcriptional regulator MvfR (Pseudomonas aeruginosa PA14); experiment: Antagonist activity at PqsR in wild-type Pseudomonas aeruginosa PA14 assessed as reduction in PQS level at 0.2 uM by LCMS/MS analysis; conditions: filed as antagonist
[9] = molecular target: T1, Transcriptional regulator MvfR (Pseudomonas aeruginosa PA14); experiment: Antagonist activity at PqsR in Pseudomonas aeruginosa IPCD48 clinical isolate assessed as reduction in PQS level at 0.2 uM by LCMS/MS analysis; conditions: filed as antagonist
[10] = molecular target: T1, Transcriptional regulator MvfR (Pseudomonas aeruginosa PA14); experiment: Antagonist activity at PqsR in wild-type Pseudomonas aeruginosa PAO1-L assessed as reduction in HQNO level at 0.2 uM by LCMS/MS analysis relative to control; design: scale not given: the % may be the effect or the level left
[11] = molecular target: T1, Transcriptional regulator MvfR (Pseudomonas aeruginosa PA14); experiment: Antagonist activity at PqsR in wild-type Pseudomonas aeruginosa PA14 assessed as reduction in HQNO level at 0.2 uM by LCMS/MS analysis relative to control; design: scale not given: the % may be the effect or the level left
[12] = molecular target: T1, Transcriptional regulator MvfR (Pseudomonas aeruginosa PA14); experiment: Antagonist activity at PqsR in Pseudomonas aeruginosa IPCD1350 clinical isolate assessed as reduction in HQNO level at 0.2 uM by LCMS/MS analysis relative to control; design: scale not given: the % may be the effect or the level left
[13] = molecular target: T1, Transcriptional regulator MvfR (Pseudomonas aeruginosa PA14); experiment: Antagonist activity at PqsR in Pseudomonas aeruginosa LESB58 clinical isolate assessed as reduction in HQNO level at 0.2 uM by LCMS/MS analysis relative to control; design: scale not given: the % may be the effect or the level left
[14] = molecular target: T1, Transcriptional regulator MvfR (Pseudomonas aeruginosa PA14); experiment: Antagonist activity at PqsR in Pseudomonas aeruginosa IPCD1331 clinical isolate assessed as reduction in HQNO level at 0.2 uM by LCMS/MS analysis relative to control; design: scale not given: the % may be the effect or the level left
[15] = molecular target: T1, Transcriptional regulator MvfR (Pseudomonas aeruginosa PA14); experiment: Antagonist activity at PqsR in Pseudomonas aeruginosa IPCD48 clinical isolate assessed as reduction in HQNO level at 0.2 uM by LCMS/MS analysis relative to control; design: scale not given: the % may be the effect or the level left
[16] = molecular target: T1, Transcriptional regulator MvfR (Pseudomonas aeruginosa PA14); experiment: Antagonist activity at PqsR in Pseudomonas aeruginosa IPCD1451 clinical isolate assessed as reduction in HQNO level at 0.2 uM by LCMS/MS analysis
[17] = molecular target: T1, Transcriptional regulator MvfR (Pseudomonas aeruginosa PA14); experiment: Antagonist activity at PqsR in wild-type Pseudomonas aeruginosa PAO1-L assessed as inhibition of pyocyanin level at 200 nM incubated for 16 hrs by absorbance based assay; conditions: filed as antagonist
[18] = molecular target: T1, Transcriptional regulator MvfR (Pseudomonas aeruginosa PA14); experiment: Antagonist activity at PqsR in wild-type Pseudomonas aeruginosa PA14 assessed as inhibition of pyocyanin level at 200 nM incubated for 16 hrs by absorbance based assay; conditions: filed as antagonist
[19] = molecular target: T1, Transcriptional regulator MvfR (Pseudomonas aeruginosa PA14); experiment: Antagonist activity at PqsR in Pseudomonas aeruginosa IPCD1451 clinical isolate assessed as inhibition of pyocyanin level at 200 nM incubated for 16 hrs by absorbance based assay
[20] = molecular target: T1, Transcriptional regulator MvfR (Pseudomonas aeruginosa PA14); experiment: Antagonist activity at PqsR in Pseudomonas aeruginosa IPCD1350 clinical isolate assessed as inhibition of pyocyanin level at 200 nM incubated for 16 hrs by absorbance based assay; conditions: filed as antagonist
[21] = molecular target: T1, Transcriptional regulator MvfR (Pseudomonas aeruginosa PA14); experiment: Antagonist activity at PqsR in Pseudomonas aeruginosa LESB58 clinical isolate assessed as inhibition of pyocyanin level at 200 nM incubated for 16 hrs by absorbance based assay; conditions: filed as antagonist
[22] = molecular target: T1, Transcriptional regulator MvfR (Pseudomonas aeruginosa PA14); experiment: Antagonist activity at PqsR in Pseudomonas aeruginosa IPCD1331 clinical isolate assessed as inhibition of pyocyanin level at 200 nM incubated for 16 hrs by absorbance based assay; conditions: filed as antagonist
[23] = molecular target: T1, Transcriptional regulator MvfR (Pseudomonas aeruginosa PA14); experiment: Antagonist activity at PqsR in Pseudomonas aeruginosa IPCD48 clinical isolate assessed as inhibition of pyocyanin level at 200 nM incubated for 16 hrs by absorbance based assay; conditions: filed as antagonist
Pseudomonas aeruginosa [24] = experiment: Inhibition of biofilm formation in Pseudomonas aeruginosa PAO1-L at 10 uM incubated for 6 to 24 hrs by SYTO9/PI staining based confocal laser scanning microscopy; type: functional, organism-based; conditions: time 6-24 hrs
Outline: (§1)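 PAO1-L biofilms grown on glass coverslips in a rolling bioreactor (20 rpm) in FAB 10 mM glucose, inoculated at OD600 0.01, 30 °C for 24 h with 10 μM compound from the start. Then PBS wash and 6 or 24 h in fresh medium with 60 μg/mL ciprofloxacin, 20 μM compound, or both. LIVE/DEAD BacLight staining, CLSM; live/dead ratios against untreated.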

Pseudomonas aeruginosa [25] = experiment: Potentiation of Ciprofloxacin-induced antibiofilm activity in Pseudomonas aeruginosa PAO1-L at 10 uM incubated for 6 to 24 hrs by SYTO9/PI staining based confocal laser scanning microscopy; type: functional, organism-based; conditions: time 6-24 hrs; outline: as §1
Pseudomonas aeruginosa [26] = experiment: Inhibition of biofilm formation in GFP-labeled Pseudomonas aeruginosa PAO1-L at 1 uM incubated for 16 hrs by PI staining based confocal laser scanning microscopy; type: functional, organism-based
Outline: (§2)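 GFP-tagged strain (pMMG) grown in RPMI-1640 with 20 mM glucose and 2 μM FeCl3. Seeded at OD600 0.01 on glass coverslips, static 1.5 h at 37 °C. Compound added at 1 μM, then shaken at 60 rpm and 37 °C for 16 h. Tobramycin 100 μg/mL plus propidium iodide 2 μM for a further 2 or 6 h. CLSM, 5 random z-stacks per coverslip.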

Pseudomonas aeruginosa [27] = experiment: Potentiation of Tobramycin-induced antibiofilm activity in Pseudomonas aeruginosa PAO1-L at 1 uM preincubated for 16 hrs followed by tobramycin addition measured for 2 to 6 hrs by PI staining based confocal laser scanning microscopy; type: functional, organism-based; conditions: time 18-22 hrs; outline: as §2
A549 = experiment: Cytotoxicity against human A549 cells assessed as cell viability upto 100 uM incubated for 24 hrs by resazurin reduction assay; type: toxicity, cell-based; conditions: a549, 24 h
Outline: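 A549 cells in DMEM with 10% FBS and 1% PSN, seeded at 1 × 10^4 cells/well. Compound at 1, 50 and 100 μM in sextuplicate, 24 h at 37 °C and 5% CO2. Vehicle control 1% DMSO; positive control 100 μM K2Cr2O7. Alamar blue added for 4–6 h, fluorescence read at ex 510/em 590 nm, normalized to DMSO.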

[28] = Inhibition of Pseudomonas aeruginosa pqsA-lux complex expressed in Pseudomonas aeruginosa PAO1-L by bioluminescent reporter assay
Outline: (§3)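 Reporter strains PAO1-L and PA14 carrying chromosomal mCTX::PpqsA-lux, grown in LB at 37 °C. Inhibition read as reduced luminescence. Single-point screen at 10 μM from 10 mM DMSO stock; dose–response curves in both strains; mean ± SD, n = 2.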

[29] = Inhibition of Pseudomonas aeruginosa pqsA-lux complex expressed in Pseudomonas aeruginosa PA14 by bioluminescent reporter assay; outline: as §3
Pseudomonas aeruginosa [30] = experiment: Inhibition of Pseudomonas aeruginosa pqsA-lux complex expressed in Pseudomonas aeruginosa PAO1-L at 10 uM by bioluminescent reporter assay; outline: as §3
Pseudomonas aeruginosa [31] = experiment: Inhibition of Pseudomonas aeruginosa pqsA-lux complex expressed in Pseudomonas aeruginosa PA14 at 10 uM by bioluminescent reporter assay; outline: as §3
[32] = molecular target: T1, Transcriptional regulator MvfR (Pseudomonas aeruginosa PA14); experiment: Antagonist activity at PqsR in wild-type Pseudomonas aeruginosa PAO1-L assessed as inhibition of pyocyanin level at 3 times IC50 incubated for 16 hrs by absorbance based assay relative to control; conditions: filed as antagonist

## CC(C)n1c(NCC(O)COc2ccc(CC#N)cc2)nc2ccc(Cl)cc21 (stereo not given)
[1]
  Activity: Active
[2]
  Activity: Active
[3]
  Activity: Active
[4]
  Activity: Active
[5]
  Activity: inactive
[6]
  Activity: inactive
[7]
  Activity: Active
[8]
  Activity: Active
[9]
  Activity: Active
[10]
  Activity: 20%
[11]
  Activity: 20%
[12]
  Activity: 20%
[13]
  Activity: 20%
[14]
  Activity: 20%
[15]
  Activity: 20%
[16]
  Activity: inactive
[17]
  inhibition: Active
[18]
  inhibition: Active
[19]
  inhibition: inactive
[20]
  inhibition: Active
[21]
  inhibition: Active
[22]
  inhibition: Active
[23]
  inhibition: Active
Pseudomonas aeruginosa [24]
  inhibition: inactive
Pseudomonas aeruginosa [25]
  Activity: Active
Pseudomonas aeruginosa [26]
  inhibition: inactive
Pseudomonas aeruginosa [27]
  Activity: Active
A549
  Activity: Non-Toxic

## CN(C)CCn1c(NCC(O)COc2ccc(CC#N)cc2)nc2ccc(Cl)cc21 (stereo not given)
[28]
  IC50: Not Active
[29]
  IC50: Not Active

## N#CCc1ccc(OCC(O)CNc2nc3ccc(Cl)cc3o2)cc1 (stereo not given)
Pseudomonas aeruginosa [30]
  inhibition: inactive
Pseudomonas aeruginosa [31]
  inhibition: inactive

## N#CCc1ccc(OCC(O)CNc2nc3ccc(Cl)cc3s2)cc1 (stereo not given)
Pseudomonas aeruginosa [30]
  inhibition: inactive
Pseudomonas aeruginosa [31]
  inhibition: inactive

## N#CCc1ccc(OCC(O)CNc2nc3ccc(Cl)cc3n2CCO)cc1 (stereo not given)
[32]
  inhibition: > 50%

## CC(C)n1c(NCC(O)COc2ccc(CC#N)c(F)c2)nc2ccc(Cl)cc21 (stereo not given)
[32]
  inhibition: > 50%

## N#CCc1ccc(OCC(O)CNc2nc3ccc(Cl)cc3n2CCOCc2ccccc2)cc1 (stereo not given)
[29]
  IC50: Not Active

## CCn1c(NCC(O)COc2ccc(CC#N)cc2)nc2ccc(Cl)cc21 (stereo not given)
[32]
  inhibition: > 50%

## CC(C)n1c(NCC(N)COc2ccc(CC#N)cc2)nc2ccc(Cl)cc21 (stereo not given)
[29]
  IC50: Not Active

## Cn1c(NCC(O)COc2ccc(CC#N)cc2)nc2cc(Cl)ccc21 (stereo not given)
[28]
  IC50: Not Active
[29]
  IC50: Not Active

## N#CCc1ccc(OCC(O)CNc2nc3ccc(Cl)cc3n2C2CC2)cc1 (stereo not given)
[32]
  inhibition: > 50%

## N#CCc1ccc(OCC(O)CNc2nc3ccc(Cl)cc3n2C2CCC2)cc1 (stereo not given)
[32]
  inhibition: > 50%

## COCCn1c(NCC(O)COc2ccc(CC#N)cc2)nc2ccc(Cl)cc21 (stereo not given)
[32]
  inhibition: > 50%

## Cn1c(NCC(O)COc2ccc(CC#N)cc2)nc2cc(Cl)c(Cl)cc21 (stereo not given)
[28]
  IC50: Not Active
[29]
  IC50: Not Active

## CN1CCC(n2c(NCC(O)COc3ccc(CC#N)cc3)nc3ccc(Cl)cc32)CC1 (stereo not given)
[28]
  IC50: Not Active
[29]
  IC50: Not Active

## Cn1c(NCC(O)COc2ccc(CC#N)cc2)nc2ccc(C(F)(F)F)cc21 (stereo not given)
[28]; read-out: IC50
  IC50: 1.5 µM
[29]
  IC50: Not Active

## Cn1c(SCC(O)COc2ccc(CC#N)cc2)nc2ccc(Cl)cc21 (stereo not given)
Pseudomonas aeruginosa [30]
  inhibition: inactive
Pseudomonas aeruginosa [31]
  inhibition: inactive

## CC(C)n1c(NCC(O)COc2ccc(CC#N)cc2F)nc2ccc(Cl)cc21 (stereo not given)
[32]
  inhibition: > 50%
A549
  Activity: Non-Toxic

## Cn1c(NCC(O)COc2ccc(CC#N)cc2)nc2ccc(Cl)cc21 (stereo not given)
[32]
  inhibition: > 50%
